How the values were obtained:
[1] = tested on: MS2 coat protein; assay: apparent Kd, MS2 coat protein; higher = weaker binding; RNA-MaP array; tryptophan 2.4 mM where present
In short: (§1)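 Green signal was scaled to red-channel RNA signal and control-cluster median Fmax, and the apparent Kd was taken as the median of filtered per-cluster binding-curve fits. The binding series used SNAP-549-labelled MS2 coat protein from 0.7 or 1.5 nM, doubling to 3 µM, on designs transcribed by stalled E. coli RNA polymerase on Illumina sequencing-chip clusters. Each series ran without and then with constant ligand in 100 mM Tris-HCl pH 7.5, 80 mM KCl, 4 mM MgCl2, BSA, DTT, yeast tRNA and Tween-20.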

[2] = tested on: MS2 coat protein; assay: apparent Kd, MS2 coat protein; higher = weaker binding; RNA-MaP array; theophylline 2 mM where present
In short: as §1

[3] = designed as: OFF switch for tryptophan, no ligand
[4] = ligand present: tryptophan, designed as: OFF switch for tryptophan
[5] = designed as: ON switch for tryptophan, no ligand
[6] = ligand present: tryptophan, designed as: ON switch for tryptophan
[7] = designed as: ON switch for theophylline, no ligand
[8] = ligand present: theophylline, designed as: ON switch for theophylline
[9] = designed as: OFF switch for theophylline, no ligand
[10] = ligand present: theophylline, designed as: OFF switch for theophylline

“CCUCAUGAACAUGAGGAUCACCCAUGUACACGAGGACCGGUACGGCCGCCACUCGAAUAACCUAAAUAUAAAUAAUAAUAAUAGG” was tested, and the “apparent Kd” value [1, 3] was 0.0158 µM and the “apparent Kd” value [1, 4] was 0.043 µM.
“CGAUAUAAGACGGCCGCCACUAUUAAGUAACAAAAUAAACAUGAGGAUCACCCAUGUACAUGGGAUAGGACCGGGUCCAAUAACG” was tested, and the “apparent Kd” value [1, 5] was 0.163 µM and the “apparent Kd” value [1, 6] was 0.0769 µM.
“CGUAGUAUCAGACAUGAGGAUCACCCAUGUCGAGGACCGGUACGGCCGCCACUCGGCAGUUUGCGUCCUCAGGUACUCCAGGUAA” was tested, and the “apparent Kd” value [1, 3] was 0.0159 µM and the “apparent Kd” value [1, 4] was 0.0187 µM.
For “CGUAUUGGAAACAGUACGAGUGAUCCGGUCCGAGGACCGGUACGGCCGCCACUCGAUAUAAAUAAACAUGAGGAUCACCCAUGUA”, the “apparent Kd” value [1, 3] was 0.0163 µM and the “apparent Kd” value [1, 4] was 0.0257 µM.
For “GAGAGAGGAGUGCGGCGUGUUCCGCUCCGUCGAGGACCGGUACGGCCGCCACUCGACAUGAGGAUCACCCAUGUCCUCUCUCGCG”, the “apparent Kd” value [1, 3] was 0.0313 µM and the “apparent Kd” value [1, 4] was 0.0138 µM.
With “GAGGAAACUCACAUGAGGAUCACCCAUGUACGAGGACCGGUACGGCCGCCACUCGAAACCAUGGGCGGUAGUACGUGGAAGCUUG” the “apparent Kd” value [1, 3] was 0.0218 µM and the “apparent Kd” value [1, 4] was 0.0959 µM.
With “GCUGCAGCUACGGCCGCCACUGUUACGUGAGACAUGAGGAUCACCCAUGUUGAUGUUUUACAGAAUAGGACCGGGUAGUUGUAGU” the “apparent Kd” value [1, 3] was 0.00907 µM and the “apparent Kd” value [1, 4] was 0.0102 µM.
In the case of “GGACUCGUCACGGCCGCCACUGCGGUGGUGUGACAUGAGGAUCACCCAUGUUGUCAUGCGGCCCUUAGGACCGGGUGUCGCUUCC”, the “apparent Kd” value [1, 3] is reported as 0.169 µM and the “apparent Kd” value [1, 4] is reported as 0.198 µM.
For “GGAUAGGACACGGCCGCCACUACCUAGGAUACUAGAAACAUUUCCUCACAUGAGGAUCACCCAUGUAGGACCGGGUGUCCUAUCG”, the “apparent Kd” value [1, 3] was 0.273 µM and the “apparent Kd” value [1, 4] was 0.115 µM.
“GGCCAUGGAAACAUGGCGGCGGCAUAAGCGCGAGGACCGGUACGGCCGCCACUCGGGCGACAUGAGGAUCACCCAUGUUCCUCAU” was tested, and the “apparent Kd” value [1, 3] was 0.317 µM and the “apparent Kd” value [1, 4] was 0.541 µM.
With “GGCUAGGUCUCGGCCGCCACUGCUACAUGAGGAUCACCCAUGUACCUGGGCGGUCGCUCCCUCGGCAGGACCGGGAGACAUUCGU” the “apparent Kd” value [1, 3] was 0.00997 µM and the “apparent Kd” value [1, 4] was 0.023 µM.
With “GGGAGAUAGGCGGCCGCCACUGAUUUUCAUAUAUAUAUAACAUGAGGAUCACCCAUGUAGAUAUACAGGACCGGGCCUAUUUUUU” the “apparent Kd” value [1, 5] was 0.0175 µM and the “apparent Kd” value [1, 6] was 0.0162 µM.
With “GGGUGGUAGGCGGCCGCCACUGAUUUUCAUUCCUAGAUGACAUGAGGAUCACCCAUGUUUAUGGGCAGGACCGGGCCUGCUGUGG” the “apparent Kd” value [1, 5] was 0.0627 µM and the “apparent Kd” value [1, 6] was 0.0557 µM.
For “UAUUUGGUGCGCGAGCGUUGGAUAAUUGAUACCAGUGAAGAAGAGCGCCCUUGGCAGCGAAUCCUAACAUGAGGAUCACCCAUGU”, the “apparent Kd” value [2, 7] was 0.041 µM and the “apparent Kd” value [2, 8] was 0.0567 µM.
For “UCACAUGAGGAUCACCCAUGUACAGGCGAUACCAGCCGUACAUUGGGCCCUUGGCAGCGCAUCGAGACCUUUAUAAGCACCUCGG”, the “apparent Kd” value [2, 7] was 0.0499 µM and the “apparent Kd” value [2, 8] was 0.298 µM.
With “UCCUCCUCCGGAAGGAGGAGGAGUUGCGAUACCAGCCCGGAAACGGGCCCUUGGCAGCGCACAUGAGGAUCACCCAUGUCAUGUU” the “apparent Kd” value [2, 9] was 0.0184 µM and the “apparent Kd” value [2, 10] was 0.0241 µM.
In the case of “UCGUGUGUUUCGGAUACCAGUGUGGUCGAUACAUGAGGAUCACCCAUGUGAGAGGAGGUACACCCUUGGCAGCUGGCUGUUGCGG”, the “apparent Kd” value [2, 7] is reported as 0.072 µM and the “apparent Kd” value [2, 8] is reported as 0.0864 µM.
“UCUUACUUGGUAGAUACCAGCGUGUUAUCUUUCUUUUGACAUGAGGAUCACCCAUGUAUAUGCCCUUGGCAGCUGCAUAGUGUGU” was tested, and the “apparent Kd” value [2, 7] was 0.0349 µM and the “apparent Kd” value [2, 8] was 0.0351 µM.
With “UCUUGGUCCGCAAGGACCGUGAGUUGCGAUACCAGCACGGUAACGUGCCCUUGGCAGCGCACAUGAGGAUCACCCAUGUGGUGUU” the “apparent Kd” value [2, 9] was 0.281 µM and the “apparent Kd” value [2, 10] was 0.318 µM.
With “UGACAUUGCUCAGAUACCAGACAUGAGGAUCACCCAUGUGCCAAACGUACAAUAAUAAAUGUCCCUUGGCAGCUGAGCAAUGUCU” the “apparent Kd” value [2, 9] was 0.0113 µM and the “apparent Kd” value [2, 10] was 0.101 µM.
“UGACAUUGCUGCGAUACCAGACAUGAGGAUCACCCAUGUACCAAGGUACCCGAAAGGAAUGUCCCUUGGCAGCGCAGCAAUGUCU” was tested, and the “apparent Kd” value [2, 9] was 0.0094 µM and the “apparent Kd” value [2, 10] was 0.0213 µM.
For “UGCGAUUGCUCAGAUACCAGACAUGAGGAUCACCCAUGUACCAAGGUAAAGAAAUAACGUGUCCCUUGGCAGCUGAGCAAUCGCU”, the “apparent Kd” value [2, 9] was 0.0102 µM and the “apparent Kd” value [2, 10] was 0.0984 µM.
“UGUAUGUGAAGUGAUACCAGUCCAUAAACUGGAACAUGAGGAUCACCCAUGUAAUGGGUGGACCCUUGGCAGCACUUCUCAUACU” was tested, and the “apparent Kd” value [2, 7] was 0.122 µM and the “apparent Kd” value [2, 8] was 0.136 µM.
In the case of “UUAGAUAUGACGGAUACCAGCGUGUUGUAGAACAUGAGGAUCACCCAUGUAGUGAUCAUGCGCCCUUGGCAGCUGGUAUGUUUGG”, the “apparent Kd” value [2, 7] is reported as 0.262 µM and the “apparent Kd” value [2, 8] is reported as 0.829 µM.
In the case of “UUAGAUAUGACGGAUACCAGCGUGUUGUAGAACAUGAGGAUCACCCAUGUAGUGAUCGAGCGCCCUUGGCAGCUGGUAUGUUUGG”, the “apparent Kd” value [2, 7] is reported as 0.179 µM and the “apparent Kd” value [2, 8] is reported as 0.482 µM.
“UUUUUCGCGGGUGAUACCAGCAAAGCUGUACUGGUCUGGUACAUGAGGAUCACCCAUGUUUGCCCUUGGCAGCGCUCGGGAGAAG” was tested, and the “apparent Kd” value [2, 9] was 0.0295 µM and the “apparent Kd” value [2, 10] was 0.0719 µM.
